Compound activity from PubChem BioAssay.
Sampled rows, rich in hits. Any-hit rate of the full collection: about 1.9%.
SKBR3 24h inh = SK-BR-3 proliferation inhibitors, primary screen, cell-based, human, 24 h; SK-BR-3 viability, CellTiter-Glo ATP luminescence; stronger effect = lower value; viability, % at 10 µM; 41,000 tested, 0.47% active; AID 847, 2007;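 active = viability at or below the median of all test compounds minus 3 SD, in both replicates if run twice, cut at about 45% in these data; inconclusive = duplicate replicates that disagree with each other; inactive = viability above that cutoff in every replicate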
Her2 expr inh = inhibitors of Her2 protein expression, primary screen, SKBR-3 cells, AlphaScreen, 66K library; Receptor tyrosine-protein kinase erbB-2 (Homo sapiens), P04626; SKBR-3 HER2 protein level, 18-24 h; stronger effect = lower value; HER2 level % of control, % at 10 µM; AID 645, 2007; 65,000 tested, 0.69% active;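 active = HER2 level under 5% of the carrier-only control; inconclusive = no clear call, values can overlap the other calls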;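 also: lower value means stronger loss of Her2 protein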
Target sequence (P04626 whole entry, looked up): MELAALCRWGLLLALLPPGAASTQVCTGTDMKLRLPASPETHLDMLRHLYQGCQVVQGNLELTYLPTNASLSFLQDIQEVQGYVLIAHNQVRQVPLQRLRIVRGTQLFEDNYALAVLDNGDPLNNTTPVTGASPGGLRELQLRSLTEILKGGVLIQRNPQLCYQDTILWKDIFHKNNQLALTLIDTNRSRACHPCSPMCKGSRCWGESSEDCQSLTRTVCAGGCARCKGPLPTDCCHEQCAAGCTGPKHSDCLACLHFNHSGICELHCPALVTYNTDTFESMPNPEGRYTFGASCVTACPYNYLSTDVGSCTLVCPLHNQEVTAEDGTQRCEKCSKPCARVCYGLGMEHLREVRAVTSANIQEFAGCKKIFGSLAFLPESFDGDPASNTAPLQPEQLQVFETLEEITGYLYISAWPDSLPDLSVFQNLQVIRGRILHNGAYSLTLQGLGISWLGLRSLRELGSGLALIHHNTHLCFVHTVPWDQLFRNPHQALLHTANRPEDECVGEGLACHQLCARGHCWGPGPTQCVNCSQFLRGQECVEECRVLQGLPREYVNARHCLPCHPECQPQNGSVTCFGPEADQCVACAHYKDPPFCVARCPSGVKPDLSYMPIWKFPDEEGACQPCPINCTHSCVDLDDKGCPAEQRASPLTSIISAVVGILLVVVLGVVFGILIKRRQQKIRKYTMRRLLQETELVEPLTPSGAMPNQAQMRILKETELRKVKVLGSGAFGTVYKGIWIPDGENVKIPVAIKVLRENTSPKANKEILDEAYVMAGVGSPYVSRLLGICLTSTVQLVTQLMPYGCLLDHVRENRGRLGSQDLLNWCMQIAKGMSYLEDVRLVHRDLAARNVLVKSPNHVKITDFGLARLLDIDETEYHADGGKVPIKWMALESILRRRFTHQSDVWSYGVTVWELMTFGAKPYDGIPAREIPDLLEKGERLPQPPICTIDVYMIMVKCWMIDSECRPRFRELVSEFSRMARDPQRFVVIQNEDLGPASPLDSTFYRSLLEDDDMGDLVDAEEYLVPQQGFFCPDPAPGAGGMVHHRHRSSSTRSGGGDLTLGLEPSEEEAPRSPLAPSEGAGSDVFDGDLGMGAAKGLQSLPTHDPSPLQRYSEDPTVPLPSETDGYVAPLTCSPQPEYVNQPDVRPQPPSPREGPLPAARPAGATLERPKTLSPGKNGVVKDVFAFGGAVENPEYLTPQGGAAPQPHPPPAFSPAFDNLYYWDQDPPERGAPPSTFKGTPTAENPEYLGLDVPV
HEK293 NFkB inh = inhibitors of PMA/ionomycin-induced NF-kB reporter, primary screen, antigen receptor NF-kB inhibitor project, cell-based, HEK-293 luciferase reporter, luminescence. 62,000 tested, 0.21% active. inhibition, % at 3 µM. HEK-293 NF-kB luciferase reporter. AID 465, 2006;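 active = inhibition above the mean of all tested compounds plus 3 SD, cut at about 40% in these data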
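System: NF-kB luciferase reporter HEK-293 cells | Replication: Single test | Control set: DMSO vs reference inhibitor | Evaluation: % inhibition | Schedule: 1 h pretreatment, 16 h stimulation, 37 °C | Probe or stimulus: PMA with ionomycin | Compound dosing: One dose, 3 µM | Detection: Luciferase luminescence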
Htt clearance = clearance of mutant huntingtin inclusions, primary screen, imaging, HeLa Exon1htt(103Q)mCFP, confocal imaging; AID 853, 2007; inhibition, % at 1.5 µM; aggregate imaging; zero = plate's median compound well; 47,000 tested, 0.42% active;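 active = inhibition of aggregate fluorescence above about 70%, also judged a hit by eye on the cell image, limit read from the data, passing the limit was not always enough; inconclusive = no rule stated for this call; inactive = not judged a hit on image review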;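 also: cells exposed to compound for three days before fixation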
Jurkat viability = cytotoxicity toward Jurkat T cells, primary screen, cytotoxicity control, cell-based, Jurkat E6.1, 60K MLSMR library; Jurkat E6.1 viability, ATP luminescence, 48 h; inhibition, % at 4 µM; 56,000 tested, 1.2% active;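 active = inhibition above the mean inhibition of all tested compounds plus 3 SD, cut at about 28% in these data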
Of the large screens only hits and unclear results are named; the others gave an inactive call.

COc1cc(C(=O)N2CCN(c3cccc(C)c3C)CC2)cc(OC)c1OC	Jurkat viability 94 (no result: SKBR3 24h inh)
CCOC(=O)COc1cccc2c(=O)n(CC(=O)N3CCc4ccccc43)ccc12	none (no result: SKBR3 24h inh)
Cc1ccc2nc(N3CCN(S(=O)(=O)c4ccc(C)c(Cl)c4)CC3)c(C#N)cc2c1	none (no result: SKBR3 24h inh, Her2 expr inh, HEK293 NFkB inh, Jurkat viability)
Cc1ccc(CC(=O)Nc2ccccc2N2CCOCC2)cc1C	none (no result: SKBR3 24h inh, Her2 expr inh, HEK293 NFkB inh, Jurkat viability)
COc1cc(C2C3=C(Nc4ncnn42)c2ccccc2CC3)cc(OC)c1OC (configuration not stated)	Jurkat viability 97.8 (no result: SKBR3 24h inh)
Cc1nnc(Sc2nc(Sc3nnc(C)s3)nc(N3CCN(C)CC3)n2)s1	Her2 expr inh -33, Jurkat viability 101 (no result: Htt clearance)
CCn1c(SCC(=O)N2c3ccccc3CCc3ccccc32)nc2c1c(=O)n(C)c(=O)n2C	Her2 expr inh -3.2 (no result: SKBR3 24h inh, Htt clearance)
C=C(C)c1cccc(C(C)(C)NC(=O)N2CCN(CC(N)=O)CC2)c1	none
CS(=O)(=O)c1nc(-c2ccco2)cc(C(F)(F)F)n1	SKBR3 24h inh 30.8, Her2 expr inh -22.4 (no result: Jurkat viability)
CC(=O)c1cccc(NC(=S)NC(=O)CC(C)(C)C)c1	none (no result: SKBR3 24h inh, Her2 expr inh, HEK293 NFkB inh, Jurkat viability)
O=C1CCCc2c1cc(C(=O)NCc1ccco1)c(=O)n2-c1ccc(Cl)cc1	none (no result: Htt clearance)
CC(C)C1O/C(=N/C(=O)Nc2ccc(Cl)c(Cl)c2)NC1=O (configuration not stated)	none (no result: SKBR3 24h inh, Htt clearance)
O=C(NCCCn1ccnc1)c1ccc(Cl)c(S(=O)(=O)N2CCOCC2)c1	none (no result: SKBR3 24h inh, Htt clearance)
COc1ccc(C2CC(=O)C(C=NCCO)=C(O)C2)cc1OC (configuration not stated)	Her2 expr inh -27.9 (no result: Jurkat viability)
COc1ccc(/C=C/C(O)=C2/C(=O)N(C)C3(C)CC2c2ccccc2O3)cc1 (configuration not stated)	Her2 expr inh -6.0 (no result: SKBR3 24h inh)
COc1ccccc1-c1nnc(Nc2nc3c(OC)cccc3s2)o1	Jurkat viability 87 (no result: Htt clearance)
CCOc1ccc(S(=O)(=O)n2cnc3cc(C)c(C)cc32)cc1	Jurkat viability 62.8
c1cncc(-c2nc(-c3ccc4c(c3)OCO4)cs2)c1	none (no result: SKBR3 24h inh, Htt clearance, Jurkat viability)
O=C(CN1C(=O)C2C3C=CC(C3)C2C1=O)Nc1ccc2c(c1)OCCO2 (configuration not stated)	SKBR3 24h inh 32.0 (no result: Htt clearance)
CCOc1ccc(Cl)cc1S(=O)(=O)n1nnc2ccccc21	none (no result: Htt clearance)
